Test results reported in publication PMC3831274 (Bioorganic & medicinal chemistry, 2013).

What was measured:
[1] = biological target: Human Mcl-1 (Homo sapiens, UniProt Q07820); assay: fluorescence polarization; assay type: binding; conditions: for Mcl-1 potency relative to initial hit 1 (in words): SAR of phenyl region
[2] = biological target: Bcl-xL (Homo sapiens, UniProt Q07817); assay: fluorescence polarization; assay type: binding
[3] = tested on: several cell lines derived from various human malignancies; assay: antiproliferative activity across several cell lines; assay type: cell-based
How it was run: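 Cells at 2.5 × 10⁵ cells/mL in 384-well plates; suspension lines in RPMI-1640/10% FBS (mouse lines plus β-mercaptoethanol), adherent lines in DMEM/10% FBS. Seven 2-fold dilutions from 5 µM or 20 µM top; DMSO top 0.2%. 37°C, 48 h; PrestoBlue read-out. Media background subtracted; viability normalized to cells-only wells (100%). Two independent triplicate runs (n=6) or three replicate experiments, by cell set.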

[4] = tested on: SUDHL-8; assay: cytochrome c release determination; assay type: cell-based, human; conditions: SUDHL-8, 2 hours, 20µM EU-5346 or 100µM Puma
[5] = tested on: Mcl1-1780; assay: nuclear apoptosis determination; assay type: cell-based, mouse; conditions: Mcl1-1780, 24 hours
[6] = biological target: CYP450 3A4 (Homo sapiens, UniProt P08684); assay: CYP450 inhibition 3A4; assay type: in vitro ADME
[7] = biological target: T1, CYP450 1A2 (Homo sapiens, UniProt P05177); assay: CYP450 inhibition 1A2
T1 sequence (P05177 1-516): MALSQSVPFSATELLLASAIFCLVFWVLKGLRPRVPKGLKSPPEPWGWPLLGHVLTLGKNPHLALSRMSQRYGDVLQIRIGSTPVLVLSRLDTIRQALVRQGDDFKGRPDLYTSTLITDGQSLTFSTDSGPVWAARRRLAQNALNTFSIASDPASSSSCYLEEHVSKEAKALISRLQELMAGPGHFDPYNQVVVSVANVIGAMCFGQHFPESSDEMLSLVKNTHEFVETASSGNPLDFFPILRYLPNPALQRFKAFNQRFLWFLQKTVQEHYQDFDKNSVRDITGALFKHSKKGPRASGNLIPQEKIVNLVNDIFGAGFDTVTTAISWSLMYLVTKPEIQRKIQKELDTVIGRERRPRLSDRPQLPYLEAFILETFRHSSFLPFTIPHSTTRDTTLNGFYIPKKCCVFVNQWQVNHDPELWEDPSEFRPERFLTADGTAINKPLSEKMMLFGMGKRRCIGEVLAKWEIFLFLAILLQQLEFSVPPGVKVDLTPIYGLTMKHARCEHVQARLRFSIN

[8] = biological target: CYP450 2D6 (Homo sapiens, UniProt P10635); assay: CYP450 inhibition 2D6; assay type: in vitro ADME
[9] = tested on: SUDHL-6; assay: cytochrome c release determination; assay type: cell-based, human; conditions: SUDHL-6, 2 hours, 20µM EU-5346 or 100µM Puma
[10] = biological target: CYP450 2C9 (Homo sapiens, UniProt P11712); assay: CYP450 inhibition 2C9; assay type: in vitro ADME
[11] = tested on: Bcl2-1863; assay: Annexin V apoptosis assay; assay type: cell-based, mouse; conditions: Bcl2-1863, 16 hours, 0.15 µM-40 µM
[12] = tested on: SUDHL-10; assay: cytochrome c release determination; assay type: cell-based, human; conditions: SUDHL-10, 2 hours, 20µM EU-5346 or 100µM Puma
[13] = tested on: Mcl1-1780; assay: cytochrome c release determination; assay type: cell-based, mouse; conditions: Mcl1-1780 compared with Bcl2-1863, 2 hours
[14] = tested on: Mcl1-1780; assay: Annexin V apoptosis assay; assay type: cell-based, mouse; conditions: Mcl1-1780, 16 hours, 0.15 µM-40 µM
[15] = tested on: Bcl2-1863; assay: nuclear apoptosis determination; assay type: cell-based, mouse; conditions: Bcl2-1863, 24 hours

Chain of Human Mcl-1 (Q07820 1-327 limits assumed): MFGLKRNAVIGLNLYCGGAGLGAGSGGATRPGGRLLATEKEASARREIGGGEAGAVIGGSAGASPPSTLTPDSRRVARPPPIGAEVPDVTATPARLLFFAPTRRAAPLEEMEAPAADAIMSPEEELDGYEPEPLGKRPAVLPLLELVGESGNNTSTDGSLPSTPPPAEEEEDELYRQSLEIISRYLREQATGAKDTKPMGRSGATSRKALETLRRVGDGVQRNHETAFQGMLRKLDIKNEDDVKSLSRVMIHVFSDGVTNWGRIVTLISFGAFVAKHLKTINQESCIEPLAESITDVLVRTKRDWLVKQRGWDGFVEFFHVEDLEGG
Chain of Bcl-xL (Q07817 1-209 limits assumed): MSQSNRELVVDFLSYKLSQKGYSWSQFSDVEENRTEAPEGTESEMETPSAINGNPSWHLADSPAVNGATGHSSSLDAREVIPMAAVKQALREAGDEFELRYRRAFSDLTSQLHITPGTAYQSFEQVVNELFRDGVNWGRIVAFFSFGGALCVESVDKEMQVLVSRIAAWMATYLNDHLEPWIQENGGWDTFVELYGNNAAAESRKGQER
Chain of CYP450 3A4 (P08684 whole entry): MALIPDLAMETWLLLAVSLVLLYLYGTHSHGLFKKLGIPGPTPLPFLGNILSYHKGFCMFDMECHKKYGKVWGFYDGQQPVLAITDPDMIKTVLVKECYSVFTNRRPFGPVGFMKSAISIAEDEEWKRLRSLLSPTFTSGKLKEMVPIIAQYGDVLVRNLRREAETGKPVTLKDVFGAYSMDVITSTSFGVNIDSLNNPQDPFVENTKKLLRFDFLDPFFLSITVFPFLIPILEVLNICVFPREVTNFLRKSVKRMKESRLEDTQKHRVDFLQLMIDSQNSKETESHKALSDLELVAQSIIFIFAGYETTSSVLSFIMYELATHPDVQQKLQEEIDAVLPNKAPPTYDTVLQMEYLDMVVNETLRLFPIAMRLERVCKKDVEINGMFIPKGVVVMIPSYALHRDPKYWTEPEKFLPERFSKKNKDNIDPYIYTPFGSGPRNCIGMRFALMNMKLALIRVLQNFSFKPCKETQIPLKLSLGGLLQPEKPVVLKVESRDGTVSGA
Chain of CYP450 2D6 (P10635 whole entry): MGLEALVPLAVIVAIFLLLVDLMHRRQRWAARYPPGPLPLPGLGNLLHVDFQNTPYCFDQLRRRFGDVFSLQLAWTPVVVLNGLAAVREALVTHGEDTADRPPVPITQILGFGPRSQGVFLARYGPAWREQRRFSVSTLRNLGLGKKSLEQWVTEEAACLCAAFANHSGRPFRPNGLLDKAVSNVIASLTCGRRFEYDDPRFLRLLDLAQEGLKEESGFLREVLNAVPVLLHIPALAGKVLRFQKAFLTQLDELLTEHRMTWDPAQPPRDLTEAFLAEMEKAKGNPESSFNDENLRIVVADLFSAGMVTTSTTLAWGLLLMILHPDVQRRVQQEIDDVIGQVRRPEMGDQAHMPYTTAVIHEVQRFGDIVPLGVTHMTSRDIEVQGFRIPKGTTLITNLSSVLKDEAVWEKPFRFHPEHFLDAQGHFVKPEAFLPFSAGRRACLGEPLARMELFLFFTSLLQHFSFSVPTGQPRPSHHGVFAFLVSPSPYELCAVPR
Chain of CYP450 2C9 (P11712 whole entry): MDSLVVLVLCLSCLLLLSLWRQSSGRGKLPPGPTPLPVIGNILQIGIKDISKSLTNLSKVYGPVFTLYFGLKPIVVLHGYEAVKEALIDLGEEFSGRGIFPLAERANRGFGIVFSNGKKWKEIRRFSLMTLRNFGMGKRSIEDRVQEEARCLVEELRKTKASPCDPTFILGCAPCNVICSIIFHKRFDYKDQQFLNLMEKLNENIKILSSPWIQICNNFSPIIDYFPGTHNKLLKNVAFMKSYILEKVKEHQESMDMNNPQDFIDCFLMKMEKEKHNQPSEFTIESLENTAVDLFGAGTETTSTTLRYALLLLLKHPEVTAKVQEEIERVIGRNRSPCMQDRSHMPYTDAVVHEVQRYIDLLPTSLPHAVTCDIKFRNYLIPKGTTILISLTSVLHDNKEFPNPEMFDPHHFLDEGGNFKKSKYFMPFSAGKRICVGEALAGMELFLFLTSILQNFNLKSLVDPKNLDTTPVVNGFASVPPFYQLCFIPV

O=C(O)COc1ccccc1C(Nc1ccccn1)c1cc(Cl)c2cccnc2c1O (stereo not shown) [Compound 1]
selectivity over Bcl-xL ([1]; Mcl-1 versus Bcl-xL, FP assays): greater than 40 fold
inhibition of Bcl-xL ([2]; at 100 µM): no appreciable inhibition
antiproliferative activity (in words) ([3]; cell lines not specified): only modest antiproliferative activity

COc1ccc(C(Nc2ccccn2)c2cc(Cl)c3cccnc3c2O)cc1 (stereo not shown) [Compound 6]
Mcl-1 potency relative to initial hit 1 (in words) [1]: enhanced potency

Oc1c(C(Nc2ccccn2)c2ccco2)cc(Cl)c2cccnc12 (stereo not shown) [Compound 7]
Mcl-1 potency relative to initial hit 1 (in words) [1]: enhanced potency

Cc1ccnc(NC(c2ccc(F)cc2)c2cc(Cl)c3cccnc3c2O)c1 (stereo not shown) [Compound 8]
Mcl-1 potency relative to initial hit 1 (in words) [1]: five-fold more potent

CCN1CCN(C(c2ccc(C(F)(F)F)cc2)c2cc(Cl)c3cccnc3c2O)CC1 (stereo not shown) [Compound 9]
cytochrome c release [4]: significantly reduced
induction of nuclear apoptosis / reduced viability (DAPI) [5]: reduces viability with a marked preference
IC50 ([2]; read-out: Bcl-xL IC50, FP assay, GST-Bcl-xL, FITC-Bim): 40 µM
IC50 [6]: > 10 µM
IC50 [7]: > 10 µM
IC50 [8]: > 10 µM
cytochrome c release [9]: greatest extent of cytochrome c release
IC50 [10]: > 10 µM
percent of Annexin V positive cells [11]: displayed dose-dependency
EC50 ([3]; Homo sapiens, read-out: EC50 values, range over cell lines): 0.3 to 15 µM
efficacy in cellular proliferation assays (in words) ([3]; Mcl1-1780, Bcl2-1863, SUDHL-6, NCIH929): low micromolar efficacy
cytochrome c release [12]: significantly reduced
cytochrome c release [13]: significantly greater
percent of Annexin V positive cells [14]: greater in Mcl1-1780 than in Bcl2-1863

CC1(C)CCC(c2ccc(Cl)cc2)=C(CN2CCN(c3ccc(C(=O)NS(=O)(=O)c4ccc(N[C@H](CCN5CCOCC5)CSc5ccccc5)c(S(=O)(=O)C(F)(F)F)c4)cc3)CC2)C1 [Navitoclax, reference compound]
induction of nuclear apoptosis / reduced viability (DAPI) [5]: only minimal effectiveness
induction of nuclear apoptosis / reduced viability (DAPI) [15]: distinct preference in inducing apoptosis
